For data set [1] the following is noted: 1 M HCl, 298 K; cited from earlier work.
A short description of data set [2]: T1-weighted phantom images at 7 T in mouse serum and PBS. The class given is physicochemical. Conditions: 25 °C, 0.3 mM in mouse serum. Summed up: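 T1-weighted phantoms of Gd3+ complex in mouse blood serum were imaged at 7 T. A clinical Gd3+ agent and serum alone served as comparators. A spin echo sequence was used, TE = 10 ms, TR = 400 ms, and signal intensities were read.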

The conditions of data set [3]: cited from earlier work.

We go through 3 compounds from PMC12778361 (Chemical Science, 2025).

SMILES strings stand for the structures. Read-outs that look alike come from different tables or passages of the source.

In the case of `O=C([O-])CN1CCNCCN(CC(=O)[O-])CCN(CC(=O)[O-])CC1.[Gd+3]` [GdDO3A], in data set [1], the “kobs dissociation rate constant” value was 0.023 s⁻¹ and the t1/2 dissociation half-life is reported as 0.5 min.
With `O=C([O-])CN1CCN(CC(=O)[O-])CCN(CC(=O)O)CCN(CC(=O)[O-])CC1.[Gd+3]` [GdDOTA], the “signal intensity, T1-weighted phantom” value in data set [2] was 3.97 × 10^4. Moreover, in data set [1], the “kobs dissociation rate constant” value was 1.8e-06 s⁻¹ and the t1/2 dissociation half-life is on record as 6418 min.
Consider `CC(O)CN1CCN(CC(=O)[O-])CCN(CC(=O)[O-])CCN(CC(=O)[O-])CC1.[Gd+3]` (centres unmarked) [GdHPDO3A], for which the r1 relaxivity in data set [3] (20 MHz, 25 °C) is 4.6 mM⁻¹ s⁻¹. In data set [3] (SAP isomer), the “kex^298 water exchange rate” value is reported as 1.56 10^6 s^−1, the “ΔH≠” value is 12.7 kcal/mol and the “ΔS≠” value is reported as “+52 kJ mol^−1 K^−1”. Further, in data set [3] (TSAP isomer), the “kex^298 water exchange rate” value is listed as 112 10^6 s^−1 and the “ΔH≠” value was 3.59 kcal/mol. The “τR^298 rotational correlation time” value in data set [3] was 65 ps. Besides, in data set [1], the “kobs dissociation rate constant” value is 0.00026 s⁻¹ and the t1/2 dissociation half-life is 44 min.
